Values after ≈ are worked out from the molar mass of the structure shown.
Experiments:
Assay type in all cases: functional
Candida albicans [1] = experiment: Antifungal activity against Candida albicans SC5314 by Etest
Summary of the method: (§1)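 MIC by Etest, checked against the CLSI (NCCLS M27-A2) broth microdilution method. Both methods agreed within twofold.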

Candida parapsilosis [2] = experiment: Antifungal activity against Candida parapsilosis isolate 2 assessed as maximum log cell kill at 4 times MIC after 24 to 48 hrs by time-kill method
Summary of the method: (§2)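 Bloodstream isolate colonies from 48-h Sabouraud dextrose agar cultures were suspended in sterile water. […] Samples taken 0–72 h were plated for CFU. Value is the maximum log difference from drug-free control per time window. Run in duplicate.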

Candida parapsilosis [3] = experiment: Antifungal activity against Candida parapsilosis isolate 2 assessed as maximum log cell kill at MIC after 24 hrs by time-kill method; summary of the method: as §2
Nakaseomyces glabratus [4] = experiment: Antifungal activity against Candida glabrata isolate 2 assessed as maximum log cell kill at 16 times MIC after 24 to 48 hrs by time-kill method
Nakaseomyces glabratus [5] = experiment: Antifungal activity against Candida glabrata isolate 1 assessed as maximum log cell kill at MIC after >48 hrs by time-kill method
Candida parapsilosis [6] = experiment: Antifungal activity against Candida parapsilosis isolate 2 assessed as maximum log cell kill at 16 times MIC after >48 hrs by time-kill method
Candida parapsilosis [7] = experiment: Antifungal activity against Candida parapsilosis isolate 2 by Etest; details: Lodderomyces parapsilosis
Candida albicans [8] = experiment: Antifungal activity against Candida albicans SC5314 assessed as maximum log cell kill at MIC after 24 hrs by time-kill method
Candida parapsilosis [9] = experiment: Antifungal activity against Candida parapsilosis isolate 1 assessed as maximum log cell kill at 16 times MIC after 24 to 48 hrs by time-kill method
Nakaseomyces glabratus [10] = experiment: Antifungal activity against Candida glabrata isolate 1 assessed as maximum log cell kill at 4 times MIC after >48 hrs by time-kill method
Candida parapsilosis [11] = experiment: Antifungal activity against Candida parapsilosis isolate 1 assessed as maximum log cell kill at 16 times MIC after 24 hrs by time-kill method
Nakaseomyces glabratus [12] = experiment: Antifungal activity against Candida glabrata isolate 1 assessed as maximum log cell kill at MIC after 24 to 48 hrs by time-kill method
Candida parapsilosis [13] = experiment: Antifungal activity against Candida parapsilosis isolate 2 assessed as maximum log cell kill at MIC after >48 hrs by time-kill method; summary of the method: as §2
Candida albicans [14] = experiment: Antifungal activity against Candida albicans ATCC 90029 assessed as maximum log cell kill at 4 times MIC after 24 hrs by time-kill method
Nakaseomyces glabratus [15] = experiment: Antifungal activity against Candida glabrata isolate 2 by Etest; summary of the method: as §1
Candida parapsilosis [16] = experiment: Antifungal activity against Candida parapsilosis isolate 2 assessed as maximum log cell kill at 16 times MIC after 24 to 48 hrs by time-kill method
Candida albicans [17] = experiment: Antifungal activity against Candida albicans ATCC 90029 assessed as maximum log cell kill at 16 times MIC after >48 hrs by time-kill method
Nakaseomyces glabratus [18] = experiment: Antifungal activity against Candida glabrata isolate 2 assessed as maximum log cell kill at MIC after 24 hrs by time-kill method
Nakaseomyces glabratus [19] = experiment: Antifungal activity against Candida glabrata isolate 2 assessed as maximum log cell kill at 4 times MIC after 24 to 48 hrs by time-kill method
Candida albicans [20] = experiment: Antifungal activity against Candida albicans SC5314 assessed as maximum log cell kill at 4 times MIC after 24 hrs by time-kill method
Candida albicans [21] = experiment: Antifungal activity against Candida albicans ATCC 90029 assessed as maximum log cell kill at MIC after >48 hrs by time-kill method
Candida parapsilosis [22] = experiment: Antifungal activity against Candida parapsilosis isolate 1 assessed as maximum log cell kill at 16 times MIC after >48 hrs by time-kill method
Candida parapsilosis [23] = experiment: Antifungal activity against Candida parapsilosis isolate 2 assessed as maximum log cell kill at 16 times MIC after 24 hrs by time-kill method
Candida parapsilosis [24] = experiment: Antifungal activity against Candida parapsilosis isolate 2 assessed as maximum log cell kill at 4 times MIC after 24 hrs by time-kill method; summary of the method: as §2
Candida parapsilosis [25] = experiment: Antifungal activity against Candida parapsilosis isolate 1 assessed as maximum log cell kill at MIC after 24 to 48 hrs by time-kill method
Candida parapsilosis [26] = experiment: Antifungal activity against Candida parapsilosis isolate 1 by Etest; details: Lodderomyces parapsilosis; summary of the method: as §1
Nakaseomyces glabratus [27] = experiment: Antifungal activity against Candida glabrata isolate 2 assessed as maximum log cell kill at MIC after >48 hrs by time-kill method
Candida albicans [28] = experiment: Antifungal activity against Candida albicans SC5314 assessed as maximum log cell kill at 16 times MIC after 24 hrs by time-kill method
Candida parapsilosis [29] = experiment: Antifungal activity against Candida parapsilosis isolate 1 assessed as maximum log cell kill at 4 times MIC after 24 to 48 hrs by time-kill method
Candida albicans [30] = experiment: Antifungal activity against Candida albicans ATCC 90029 assessed as maximum log cell kill at 4 times MIC after 24 to 48 hrs by time-kill method
Nakaseomyces glabratus [31] = experiment: Antifungal activity against Candida glabrata isolate 2 assessed as maximum log cell kill at MIC after 24 to 48 hrs by time-kill method
Candida albicans [32] = experiment: Antifungal activity against Candida albicans ATCC 90029 assessed as maximum log cell kill at MIC after 24 hrs by time-kill method
Nakaseomyces glabratus [33] = experiment: Antifungal activity against Candida glabrata isolate 2 assessed as maximum log cell kill at 4 times MIC after >48 hrs by time-kill method
Nakaseomyces glabratus [34] = experiment: Antifungal activity against Candida glabrata isolate 1 assessed as maximum log cell kill at 16 times MIC after 24 to 48 hrs by time-kill method
Candida parapsilosis [35] = experiment: Antifungal activity against Candida parapsilosis isolate 1 assessed as maximum log cell kill at 4 times MIC after >48 hrs by time-kill method
Nakaseomyces glabratus [36] = experiment: Antifungal activity against Candida glabrata isolate 1 by Etest; summary of the method: as §1
Candida albicans [37] = experiment: Antifungal activity against Candida albicans ATCC 90029 assessed as maximum log cell kill at 16 times MIC after 24 to 48 hrs by time-kill method
Candida albicans [38] = experiment: Antifungal activity against Candida albicans ATCC 90029 assessed as maximum log cell kill at 4 times MIC after >48 hrs by time-kill method
Candida parapsilosis [39] = experiment: Antifungal activity against Candida parapsilosis isolate 1 assessed as maximum log cell kill at 4 times MIC after 24 hrs by time-kill method
Nakaseomyces glabratus [40] = experiment: Antifungal activity against Candida glabrata isolate 1 assessed as maximum log cell kill at 4 times MIC after 24 hrs by time-kill method
Candida parapsilosis [41] = experiment: Antifungal activity against Candida parapsilosis isolate 2 assessed as maximum log cell kill at MIC after 24 to 48 hrs by time-kill method; summary of the method: as §2
Nakaseomyces glabratus [42] = experiment: Antifungal activity against Candida glabrata isolate 2 assessed as maximum log cell kill at 16 times MIC after >48 hrs by time-kill method
Candida albicans [43] = experiment: Antifungal activity against Candida albicans ATCC 90029 assessed as maximum log cell kill at MIC after 24 to 48 hrs by time-kill method
Nakaseomyces glabratus [44] = experiment: Antifungal activity against Candida glabrata isolate 2 assessed as maximum log cell kill at 16 times MIC after 24 hrs by time-kill method
Candida albicans [45] = experiment: Antifungal activity against Candida albicans ATCC 90029 assessed as maximum log cell kill at 16 times MIC after 24 hrs by time-kill method
Candida albicans [46] = experiment: Antifungal activity against Candida albicans SC5314 assessed as maximum log cell kill at 4 times MIC after 24 to 48 hrs by time-kill method
Nakaseomyces glabratus [47] = experiment: Antifungal activity against Candida glabrata isolate 1 assessed as maximum log cell kill at 16 times MIC after >48 hrs by time-kill method
Candida parapsilosis [48] = experiment: Antifungal activity against Candida parapsilosis isolate 1 assessed as maximum log cell kill at MIC after >48 hrs by time-kill method
Candida albicans [49] = experiment: Antifungal activity against Candida albicans SC5314 assessed as maximum log cell kill at MIC after 24 to 48 hrs by time-kill method
Nakaseomyces glabratus [50] = experiment: Antifungal activity against Candida glabrata isolate 1 assessed as maximum log cell kill at 16 times MIC after 24 hrs by time-kill method
Candida parapsilosis [51] = experiment: Antifungal activity against Candida parapsilosis isolate 2 assessed as maximum log cell kill at 4 times MIC after >48 hrs by time-kill method; summary of the method: as §2
Nakaseomyces glabratus [52] = experiment: Antifungal activity against Candida glabrata isolate 2 assessed as maximum log cell kill at 4 times MIC after 24 hrs by time-kill method
Candida parapsilosis [53] = experiment: Antifungal activity against Candida parapsilosis isolate 1 assessed as maximum log cell kill at MIC after 24 hrs by time-kill method
Candida albicans [54] = experiment: Antifungal activity against Candida albicans ATCC 90029 by Etest; summary of the method: as §1
Nakaseomyces glabratus [55] = experiment: Antifungal activity against Candida glabrata isolate 1 assessed as maximum log cell kill at 4 times MIC after 24 to 48 hrs by time-kill method
Candida albicans [56] = experiment: Antifungal activity against Candida albicans SC5314 assessed as maximum log cell kill at 16 times MIC after 24 to 48 hrs by time-kill method
Nakaseomyces glabratus [57] = experiment: Antifungal activity against Candida glabrata isolate 1 assessed as maximum log cell kill at MIC after 24 hrs by time-kill method

## C[C@@H](c1ncncc1F)[C@](O)(Cn1cncn1)c1ccc(F)cc1F [VORICONAZOLE]
Candida albicans [1]
  MIC: 0.012 µg/mL (≈ 0.0344 µM)
Candida parapsilosis [2]
  LCK: -2.13
Candida parapsilosis [3]
  LCK: -1.86
Nakaseomyces glabratus [4]
  LCK: -2.49
Nakaseomyces glabratus [5]
  LCK: -0.99
Candida parapsilosis [6]
  LCK: -4.15
Candida parapsilosis [7]
  MIC: 0.016 µg/mL (≈ 0.0458 µM)
Candida albicans [8]
  LCK: -0.61
Candida parapsilosis [9]
  LCK: -2.74
Nakaseomyces glabratus [10]
  LCK: -1.08
Candida parapsilosis [11]
  LCK: -1.68
Nakaseomyces glabratus [12]
  LCK: -0.74
Candida parapsilosis [13]
  LCK: -0.88
Candida albicans [14]
  LCK: -1.34
Nakaseomyces glabratus [15]
  MIC: 0.032 µg/mL (≈ 0.0916 µM)
Candida parapsilosis [16]
  LCK: -3.94
Candida albicans [17]
  LCK: -1.89
Nakaseomyces glabratus [18]
  LCK: -1.02
Nakaseomyces glabratus [19]
  LCK: -2.39
Candida albicans [20]
  LCK: -0.51
Candida albicans [21]
  LCK: -1.63
Candida parapsilosis [22]
  LCK: -2.69
Candida parapsilosis [23]
  LCK: -3.93
Candida parapsilosis [24]
  LCK: -2.7
Candida parapsilosis [25]
  LCK: -0.91
Candida parapsilosis [26]
  MIC: 0.008 µg/mL (≈ 0.0229 µM)
Nakaseomyces glabratus [27]
  LCK: -2.78
Candida albicans [28]
  LCK: -0.54
Candida parapsilosis [29]
  LCK: -2.67
Candida albicans [30]
  LCK: -1.84
Nakaseomyces glabratus [31]
  LCK: -2.23
Candida albicans [32]
  LCK: -1.23
Nakaseomyces glabratus [33]
  LCK: -2.99
Nakaseomyces glabratus [34]
  LCK: -1
Candida parapsilosis [35]
  LCK: -2.37
Nakaseomyces glabratus [36]
  MIC: 0.19 µg/mL (≈ 0.544 µM)
Candida albicans [37]
  LCK: -1.96
Candida albicans [38]
  LCK: -1.9
Candida parapsilosis [39]
  LCK: -1.64
Nakaseomyces glabratus [40]
  LCK: -0.49
Candida parapsilosis [41]
  LCK: -1.03
Nakaseomyces glabratus [42]
  LCK: -3.02
Candida albicans [43]
  LCK: -1.77
Nakaseomyces glabratus [44]
  LCK: -1.15
Candida albicans [45]
  LCK: -1.34
Candida albicans [46]
  LCK: -0.53
Nakaseomyces glabratus [47]
  LCK: -1.17
Candida parapsilosis [48]
  LCK: -0.67
Candida albicans [49]
  LCK: -0.56
Nakaseomyces glabratus [50]
  LCK: -0.59
Candida parapsilosis [51]
  LCK: -1.12
Nakaseomyces glabratus [52]
  LCK: -1.1
Candida parapsilosis [53]
  LCK: -0.99
Candida albicans [54]
  MIC: 0.008 µg/mL (≈ 0.0229 µM)
Nakaseomyces glabratus [55]
  LCK: -0.78
Candida albicans [56]
  LCK: -0.58
Nakaseomyces glabratus [57]
  LCK: -0.43
